ChEMBL document CHEMBL1140019, “Primary amides as selective inhibitors of cathepsin K” (Bioorg Med Chem Lett, 2007)

Columns and labels:
Cathepsin K = Cathepsin K (Homo sapiens, UniProt P43235); assay: Inhibition of humanized rabbit cathepsin K
In short: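 IC50 was measured against the humanized rabbit enzyme and is the mean of at least four independent titrations, reported with SEM.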

Cathepsin B = Cathepsin B (Homo sapiens, UniProt P07858); assay: Inhibition of human cathepsin B
Procathepsin L = Procathepsin L (Homo sapiens, UniProt P07711); assay: Inhibition of human cathepsin L
Cathepsin S = Cathepsin S (Homo sapiens, UniProt P25774); assay: Inhibition of human cathepsin S
Sequence of Cathepsin S (P25774 whole entry): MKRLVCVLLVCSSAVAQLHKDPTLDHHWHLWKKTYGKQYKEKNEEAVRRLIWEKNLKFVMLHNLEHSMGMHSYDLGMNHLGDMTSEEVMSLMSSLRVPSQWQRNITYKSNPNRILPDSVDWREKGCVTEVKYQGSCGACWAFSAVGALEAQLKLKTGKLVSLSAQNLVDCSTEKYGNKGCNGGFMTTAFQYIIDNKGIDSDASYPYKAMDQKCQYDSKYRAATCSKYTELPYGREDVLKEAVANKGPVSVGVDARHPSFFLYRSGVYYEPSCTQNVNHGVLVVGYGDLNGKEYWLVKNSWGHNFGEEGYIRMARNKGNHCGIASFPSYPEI

Sequence of Procathepsin L (P07711 whole entry): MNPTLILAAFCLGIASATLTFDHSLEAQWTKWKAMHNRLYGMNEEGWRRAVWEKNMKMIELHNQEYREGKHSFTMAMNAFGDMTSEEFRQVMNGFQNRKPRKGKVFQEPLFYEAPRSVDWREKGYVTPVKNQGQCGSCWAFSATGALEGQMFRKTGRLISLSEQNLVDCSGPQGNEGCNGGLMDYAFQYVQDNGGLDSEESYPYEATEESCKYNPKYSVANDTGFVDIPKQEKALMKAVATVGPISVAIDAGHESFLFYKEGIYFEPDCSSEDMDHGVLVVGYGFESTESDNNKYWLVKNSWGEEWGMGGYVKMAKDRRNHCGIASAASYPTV

Row | IC50 (Cathepsin K) [nM] | IC50 (Cathepsin B) [nM] | IC50 (Procathepsin L) [nM] | IC50 (Cathepsin S) [nM] | Structure (SMILES)
1 | 238 |  |  |  | CSCC[C@H](NC(=O)[C@H](CC(C)C)N[C@@H](c1ccc(-c2ccc(S(C)(=O)=O)cc2)cc1)C(F)(F)F)C(=O)NS(C)(=O)=O
2 | 273 |  |  |  | CC(C)C[C@H](N[C@@H](c1ccc(-c2ccc(S(C)(=O)=O)cc2)cc1)C(F)(F)F)C(=O)N[C@@H](CCc1ccccc1)C(N)=O
3 | 87 |  |  |  | CSCC[C@H](NC(=O)[C@H](CC(C)C)N[C@@H](c1ccc(-c2ccc(S(C)(=O)=O)cc2)cc1)C(F)(F)F)C(=O)NCc1ccccc1
4 | 277 |  |  |  | CSCC[C@H](NC(=O)[C@H](CC(C)C)N[C@@H](c1ccc(-c2ccc(S(C)(=O)=O)cc2)cc1)C(F)(F)F)C(=O)NCC(F)(F)F
5 | 174 |  |  |  | CC(C)C[C@H](N[C@@H](c1ccc(-c2ccc(S(C)(=O)=O)cc2)cc1)C(F)(F)F)C(=O)N[C@@H](C)C(N)=O
6 | 66 |  |  |  | CSC[C@H](NC(=O)[C@H](CC(C)C)N[C@@H](c1ccc(-c2ccc(S(C)(=O)=O)cc2)cc1)C(F)(F)F)C(N)=O
7 | 109 |  |  |  | CC(C)C[C@H](N[C@@H](c1ccc(-c2ccc(S(C)(=O)=O)cc2)cc1)C(F)(F)F)C(=O)N[C@@H](CS(C)(=O)=O)C(N)=O
8 | 151 |  |  |  | CC(C)C[C@H](N[C@@H](c1ccc(-c2ccc(S(C)(=O)=O)cc2)cc1)C(F)(F)F)C(=O)N[C@@H](CCS(C)(=O)=O)C(N)=O
9 | 0.9 |  |  |  | CC(C)C[C@H](N[C@@H](c1ccc(-c2ccc(S(C)(=O)=O)cc2)cc1)C(F)(F)F)C(=O)N[C@@H](C)C#N
10 | 0.2 |  |  |  | CSCC[C@@H](C#N)NC(=O)[C@H](CC(C)C)N[C@@H](c1ccc(-c2ccc(S(C)(=O)=O)cc2)cc1)C(F)(F)F
11 | 67 |  |  |  | CNC(=O)[C@H](CCSC)NC(=O)[C@H](CC(C)C)N[C@@H](c1ccc(-c2ccc(S(C)(=O)=O)cc2)cc1)C(F)(F)F
12 | 41 |  |  |  | CSCC[C@H](NC(=O)[C@H](CC(C)C)N[C@@H](c1ccc(-c2ccc(S(C)(=O)=O)cc2)cc1)C(F)(F)F)C(C)=O
13 | 120 |  |  |  | CSCC[C@H](NC(=O)[C@H](CC(C)C)N[C@@H](c1ccc(-c2ccc(S(C)(=O)=O)cc2)cc1)C(F)(F)F)C(=O)O
14 | 6070 |  |  |  | CC(C)C[C@H](N[C@@H](c1ccc(-c2ccc(S(C)(=O)=O)cc2)cc1)C(F)(F)F)C(=O)N[C@H](Cc1ccccc1)C(N)=O
15 | 10 | > 100000 | 17000 | 66700 | CC(C)C[C@H](N[C@@H](c1ccc(-c2ccc(S(C)(=O)=O)cc2)cc1)C(F)(F)F)C(=O)N[C@@H](Cc1ccccc1)C(N)=O
16 | 0.6 |  |  |  | CC(C)C[C@H](N[C@@H](c1ccc(-c2ccc(S(C)(=O)=O)cc2)cc1)C(F)(F)F)C(=O)N[C@H](C#N)Cc1ccccc1
17 | 238 | > 100000 | 63100 | 41100 | CC(C)C[C@H](N[C@@H](c1ccc(-c2ccc(S(C)(=O)=O)cc2)cc1)C(F)(F)F)C(=O)NCC(N)=O
18 | 13 | > 100000 | 55700 | 76900 | CSCC[C@H](NC(=O)[C@H](CC(C)C)N[C@@H](c1ccc(-c2ccc(S(C)(=O)=O)cc2)cc1)C(F)(F)F)C(N)=O
19 | 1050 |  |  |  | CSCC[C@H](NC(=O)[C@H](CC(C)C)N[C@@H](c1ccc(-c2ccc(S(C)(=O)=O)cc2)cc1)C(F)(F)F)C(=O)N(C)C
20 | 27 |  |  |  | COC(=O)[C@H](CCSC)NC(=O)[C@H](CC(C)C)N[C@@H](c1ccc(-c2ccc(S(C)(=O)=O)cc2)cc1)C(F)(F)F
21 | 0.2 |  |  |  | CC(C)C[C@H](N[C@@H](c1ccc(-c2ccc(S(C)(=O)=O)cc2)cc1)C(F)(F)F)C(=O)NCC#N
